Experiment [1] deals with FL transporter-1 (Blon_0341–0343). Type of experiment: cell-based, B. infantis JCM 1222^T. Conditions: for change in concentration of each HMO in culture supernatant (consumption): MS554 expressing FL transporter-1, growth on 0.5% (w/v) purified HMO mixture. The procedure, abridged: (§1)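 The host was B. longum 105-A ΔlnbX ΔgltA carrying pMSK65, which encodes intracellular HMO-degrading exo-glycosidases. It was transformed with the transporter gene cluster or an empty vector. Cultures grew anaerobically at 37°C in MRS-CS with 0.5% (w/v) purified HMO mixture, Lac, 2′-FL, 3-FL, LDFT or LNFP I. OD600 was followed in technical duplicates. Supernatant HMOs were fluorescence-labelled and measured by HPLC against a maltoheptaose internal standard, in technical triplicates; means ± SD.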

Experiment [2] has as its system FL transporter-2 (Blon_2202–2204). Type of experiment: cell-based, B. infantis JCM 1222^T. Conditions: for change in concentration of each HMO in culture supernatant (consumption): MS554 expressing FL transporter-2, growth on 0.5% (w/v) purified HMO mixture. In outline: as §1
In experiment [3] the test system is B. infantis JCM 1222^T. In kind it is cell-based. Conditions: 0.5% (w/v) sugar. The procedure, abridged: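 B. infantis JCM 1222T wild type and FL transporter mutants were grown anaerobically at 37°C in MRS-CS broth (0.34% w/v sodium ascorbate, 0.02% w/v cysteine-HCl). Each broth carried 0.5% (w/v) of Gal, 2′-FL, 3-FL, LDFT, LNFP I or purified HMO mixture. The HMO mixture was purified from pooled breast milk and contained 2% (w/w) Lac impurity. Growth was followed over time in biological duplicates, reported as means ± SD.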

The values below come from publication PMC6713505 (Science Advances, 2019).

With `CC(=O)N[C@H]1[C@H](O[C@H]2[C@@H](O)[C@@H](CO)O[C@@H](O[C@H]3[C@H](O)[C@@H](O)C(O)O[C@@H]3CO)[C@@H]2O)O[C@H](CO)[C@@H](O)[C@@H]1O[C@@H]1O[C@H](CO)[C@H](O)[C@H](O)[C@H]1O` (some centres unmarked) [LNT, lacto-N-tetraose], the “change in concentration of each HMO in culture supernatant (consumption)” value (“change in concentration of each HMO” for short) in experiment [1] and in experiment [2] was “invariant” each time.

Take `CC(=O)N[C@H]1[C@H](O[C@H]2[C@@H](O)[C@@H](CO)O[C@@H](O[C@@H]([C@H](O[C@@H]3O[C@@H](C)[C@@H](O)[C@@H](O)[C@@H]3O)[C@@H](O)C=O)[C@H](O)CO)[C@@H]2O)O[C@H](CO)[C@@H](O[C@@H]2O[C@@H](C)[C@@H](O)[C@@H](O)[C@@H]2O)[C@@H]1O[C@@H]1O[C@H](CO)[C@H](O)[C@H](O)[C@H]1O` [LNDFH II]: the “change in concentration of each HMO” value in experiment [1] and in experiment [2] was “invariant” throughout.

Regarding `O=C[C@H](O)[C@@H](O)[C@@H](O)[C@H](O)CO` [Gal, galactose], the “growth of WT and the four mutants of B. infantis” value in experiment [3] is given as “grew at similar rates”.

On to `OC[C@H]1O[C@@H](O[C@H]2[C@H](O)[C@@H](O)C(O)O[C@@H]2CO)[C@H](O)[C@@H](O)[C@H]1O` (mixture of isomers) [Lac, lactose], for which the “growth on sugar as carbon source” value in experiment [1] (MS554 expressing FL transporter-1, 0.5% (w/v) sugar, OD600) is reported as “indistinguishable from the control strain”; in experiment [2] (MS554 expressing FL transporter-2, 0.5% (w/v) sugar, OD600), “indistinguishable from the control strain”.

Turning to `CC(=O)N[C@H]1[C@H](O[C@H]2[C@@H](O)[C@@H](CO)O[C@@H](O[C@H]3[C@H](O)[C@@H](O)C(O)O[C@@H]3CO)[C@@H]2O)O[C@H](CO)[C@@H](O[C@@H]2O[C@H](CO)[C@H](O)[C@H](O)[C@H]2O)[C@@H]1O` (mixture of isomers) [LNnT, lacto-N-neotetraose], the “change in concentration of each HMO” value in experiment [1] and in experiment [2] was “invariant” throughout.

Consider “lacto-N-difucohexaose (LNDFH) I [LNDFH I]”, for which the “change in concentration of each HMO” value in experiment [1] and in experiment [2] was “invariant” throughout.
